Data as given in ChEMBL document CHEMBL4765376, “Discovery of an Orally Available Diazabicyclooctane Inhibitor (ETX0282) of Class A, C, and D Serine β-Lactamases” (J Med Chem, 2020).
pIC50: −log10 of the molar value. Converted amounts (≈) assume the structure as drawn. The source made the active and inactive calls. No cut-off for these calls is given here.

Legend:
[1] = Inhibition of beta lactamase OXA-48 in Klebsiella pneumoniae assessed as decrease in enzyme activity using nitrocefin as chromogenic substrate incubated for 10 mins by […] plate reader analysis
Escherichia coli [2] = assay: Antibacterial activity against Escherichia coli ARC3627 assessed as reduction in bacterial growth by CLSI based broth dilution method; type: functional
Outline: (§1)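 Broth microdilution in CAMHB following CLSI.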

Klebsiella pneumoniae [3] = assay: Antibacterial activity against Klebsiella pneumoniae ARC561 assessed as reduction in bacterial growth by CLSI based broth dilution method; type: functional; outline: as §1
[4] = Inhibition of beta lactamase OXA-48 in Klebsiella pneumoniae assessed as decrease in enzyme activity using nitrocefin as chromogenic substrate incubated for 60 mins by absorbance plate reader analysis
Escherichia coli [5] = assay: Inhibition of beta-lactamase activity in Escherichia coli ARC3627 assessed as MIC for cefpodoxime antibacterial activity at 4 ug/ml by CLSI based broth dilution method (Rvb >64 ug/ml); details: dose 4.0 µg/ml
Klebsiella pneumoniae [6] = assay: Inhibition of beta-lactamase activity in Klebsiella pneumoniae ARC561 assessed as MIC for cefpodoxime antibacterial activity at 4 ug/ml by CLSI based broth dilution method (reference value: 32 ug/ml); details: dose 4.0 µg/ml
[7] = Inhibition of beta lactamase AmpC in Pseudomonas aeruginosa assessed as decrease in enzyme activity using nitrocefin as chromogenic substrate incubated for 10 mins by […] plate reader analysis
[8] = Inhibition of beta lactamase AmpC in Pseudomonas aeruginosa assessed as decrease in enzyme activity using nitrocefin as chromogenic substrate incubated for 60 mins by […] plate reader analysis
[9] = Inhibition of beta lactamase TEM-1 in Escherichia coli assessed as decrease in enzyme activity using nitrocefin as chromogenic substrate incubated for 60 mins by […] plate reader analysis
[10] = Inhibition of beta lactamase TEM-1 in Escherichia coli assessed as decrease in enzyme activity using nitrocefin as chromogenic substrate incubated for 10 mins by […] plate reader analysis
[11] = Oral bioavailability in Sprague-Dawley rat at 10 mg/kg by LC/MS/MS analysis; type: ADME, organism-based; details: in vivo
Outline: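 Jugular vein-cannulated male Sprague Dawley rats (180–200 g, n = 3/route). Intravenous arm: active acid at 10 mg/kg in 0.9% saline, plasma sampled 0.08–8 h. Oral arm: prodrug at a dose equivalent to 10 mg/kg acid in 25:75 PEG 400/WFI, plasma sampled 0.25–24 h. Levels by LC/MS/MS; F = (AUCpo/AUCiv) × 100.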

[12] = Stability of compound in phosphate buffer assessed as half-life at pH 7.4; type: physicochemical
Outline: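 Compound at 10 μM in potassium phosphate buffer pH 7.4 at 37 °C without S9. Sampled at 0 to 60 min and measured by LC/MS/MS. Half-life from the first-order log-linear depletion slope.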

[13] = Metabolic stability in human intestinal S9 fraction assessed as half-life at 10 uM up to 60 mins by LC/MS/MS analysis; type: ADME, subcellular, Intestine
Outline: (§2)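 S9 fraction at 0.8 mg/mL protein in 100 mM potassium phosphate pH 7.4, preincubated 5 min at 37 °C, then compound added at 10 μM final. Aliquots taken at 0, 2, 5, 10, 20, 40 and 60 min, quenched in acetonitrile with internal standard, and prodrug measured by LC/MS/MS. First-order half-life taken from the log-linear depletion slope.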

[14] = Metabolic stability in human liver S9 fraction assessed as half-life at 10 uM up to 60 mins by LC/MS/MS analysis; type: ADME, subcellular; outline: as §2
[15] = Metabolic stability in rat intestinal S9 fraction assessed as half-life at 10 uM up to 60 mins by LC/MS/MS analysis; type: ADME, subcellular, Intestine; outline: as §2
[16] = Metabolic stability in rat liver S9 fraction assessed as half-life at 10 uM up to 60 mins by LC/MS/MS analysis; type: ADME, subcellular; outline: as §2
Enterobacter cloacae [17] = assay: Antibacterial activity against Enterobacter cloacae ARC 6049 drug resistant clinical isolates assessed as reduction in bacterial growth by CLSI based broth dilution method; type: functional
Outline: (§3)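 Broth microdilution per CLSI in cation-adjusted Mueller–Hinton broth against drug-resistant clinical isolates; MIC read as the lowest concentration preventing bacterial growth.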

Citrobacter freundii = assay: Antibacterial activity against Citrobacter freundii ARC 3518 carbapenem resistant clinical isolates assessed as reduction in bacterial growth by CLSI based broth dilution method; type: functional; outline: as §3
Klebsiella pneumoniae [18] = assay: Antibacterial activity against Klebsiella pneumoniae ARC 6088 carbapenem-resistant clinical isolates assessed as reduction in bacterial growth by CLSI based broth dilution method; type: functional; outline: as §3
Escherichia coli [19] = assay: In vivo antibacterial activity against multidrug-resistant Escherichia coli ARC 2687 infected in CD-1 mouse model of neutropenic thigh infection assessed as colony forming unit at 50 mg/kg, po administered at 6 hrs interval; type: functional, organism-based
Outline: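 Female CD-1 mice (20–22 g, 3/arm) made neutropenic with ip cyclophosphamide, 150 mg/kg on day −4 and 100 mg/kg on day −1. Each thigh received an im inoculum of 5.5 × 10^6–1.6 × 10^7 CFU from saline suspension (OD625 0.1, diluted). Dosing began 2 h post-infection, q6h. Oral agents were given in 0.5% HPMC/0.1% Tween 80; meropenem was given sc in water. Thighs were taken at 24 h, homogenized and plated on TSA (35 °C overnight) for CFU counts.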

Klebsiella pneumoniae [20] = assay: Antibacterial activity against Klebsiella pneumoniae ARC 6082 drug resistant clinical isolates assessed as reduction in bacterial growth by CLSI based broth dilution method; type: functional; outline: as §3
Klebsiella pneumoniae [21] = assay: Antibacterial activity against Klebsiella pneumoniae ARC 6098 drug resistant clinical isolates assessed as reduction in bacterial growth by CLSI based broth dilution method; type: functional; outline: as §3
Klebsiella oxytoca = assay: Antibacterial activity against Klebsiella oxytoca ARC 5389 carbapenem resistant clinical isolates assessed as reduction in bacterial growth by CLSI based broth dilution method; type: functional; outline: as §3
Enterobacter cloacae [22] = assay: Antibacterial activity against Enterobacter cloacae ARC 6055 drug resistant clinical isolates assessed as reduction in bacterial growth by CLSI based broth dilution method; type: functional; outline: as §3
Klebsiella pneumoniae [23] = assay: Antibacterial activity against Klebsiella pneumoniae ARC 6107 carbapenem resistant clinical isolates assessed as reduction in bacterial growth by CLSI based broth dilution method; type: functional; outline: as §3

Compound	pIC50 [1]	MIC (Escherichia coli [2])	MIC (Klebsiella pneumoniae [3])	pIC50 [4]	MIC (Escherichia coli [5])	MIC (Klebsiella pneumoniae [6])	pIC50 [7]	pIC50 [8]	pIC50 [9]	pIC50 [10]	other results
CC1=C[C@@H]2CN(C(=O)N2OS(=O)(=O)O)[C@@H]1C(N)=O	7.62	0.25 µg/mL (≈ 0.902 µM)	8 µg/mL (≈ 28.9 µM)	8.30	< 0.06 µg/mL	< 0.06 µg/mL	8.10	8.24	–	–	–
CC1=C[C@@H](C(N)=O)N2C[C@@H]1N(O[C@H](F)C(=O)O)C2=O	6.43	–	–	7.15	< 0.06 µg/mL	0.25 µg/mL (≈ 0.915 µM)	6.35	6.85	8.49	8.64	–
CC1=C[C@@H]2CN(C(=O)N2O[C@H](F)C(=O)OC(C)OC(=O)OC(C)C)[C@@H]1C(N)=O (some centres not stated)	–	–	–	–	–	–	–	–	–	–	bioavailability [11]: 11%
CC1=C[C@@H]2CN(C(=O)N2O[C@@H](F)C(=O)O)[C@@H]1C(=O)NCCNS(N)(=O)=O	5.70	2 µg/mL (≈ 5.06 µM)	> 32 µg/mL	6.38	< 0.06 µg/mL	0.125 µg/mL (≈ 0.316 µM)	7.28	7.85	7.08	7.26	–
CC1=C[C@@H]2CN(C(=O)N2OC(C)(F)C(=O)O)[C@@H]1C(N)=O (some centres not stated)	4.05	> 32 µg/mL	> 32 µg/mL	4.66	2 µg/mL (≈ 6.96 µM)	2 µg/mL (≈ 6.96 µM)	5.85	6.40	6.64	6.17	–
CC1=C[C@@H]2CN(C(=O)N2O[C@@H](F)C(=O)O)[C@@H]1C(=O)NOCC1CC1	6.40	> 32 µg/mL	> 32 µg/mL	7.06	16 µg/mL (≈ 46.6 µM)	4 µg/mL (≈ 11.7 µM)	6.15	6.89	7.59	7.74	–
CC1=C[C@@H](C(N)=O)N2C[C@@H]1N(O[C@@H](F)C(=O)O)C2=O (racemic)	7.17	–	> 32 µg/mL	7.72	< 0.06 µg/mL	0.06 µg/mL (≈ 0.22 µM)	5.89	6.52	7.59	7.70	–
CCOC(=O)[C@@H](F)ON1C(=O)N2C[C@H]1C(C)=C[C@H]2C(N)=O	–	–	–	–	–	–	–	–	–	–	bioavailability [11]: 75%
CC1=C[C@@H]2CN(C(=O)N2O[C@H](F)C(=O)OC(C)C)[C@@H]1C(N)=O	–	–	–	–	–	–	–	–	–	–	bioavailability [11]: 38%
CC1=C[C@@H]2CN(C(=O)N2O[C@H](F)C(=O)O)[C@@H]1C(N)=O	7.15	2 µg/mL (≈ 7.32 µM)	32 µg/mL (≈ 117 µM)	7.82	0.06 µg/mL (≈ 0.22 µM)	0.25 µg/mL (≈ 0.915 µM)	7.39	7.96	8.85	9.14	–
CC1=C[C@@H]2CN(C(=O)N2OC(F)(F)C(=O)O)[C@@H]1C(N)=O	7.12	inactive	inactive	7.85	inactive	inactive	7.30	7.92	8.82	8.92	–
CC1=C[C@@H](C(N)=O)N2C[C@@H]1N(OCC(=O)O)C2=O	7.18	2 µg/mL (≈ 7.84 µM)	32 µg/mL (≈ 125 µM)	6.28	< 0.06 µg/mL	0.125 µg/mL (≈ 0.49 µM)	4.85	5.34	6.82	6.47	–
CC1=C[C@@H]2CN(C(=O)N2O[C@@H](F)C(=O)O)[C@@H]1c1nnc(C(N)=O)o1	7.59	16 µg/mL (≈ 46.9 µM)	> 32 µg/mL	8.14	2 µg/mL (≈ 5.86 µM)	2 µg/mL (≈ 5.86 µM)	6.44	6.74	7.62	7.77	–
CCOC(=O)[C@@H](F)ON1C(=O)N2C[C@H]1C=C(C)[C@H]2C(N)=O	–	–	–	–	–	–	–	–	–	–	bioavailability [11]: 45%
NC(=O)[C@@H]1C(C2CC2)=C[C@@H]2CN1C(=O)N2OC(F)C(=O)O (single isomer, unassigned)	7.77	32 µg/mL (≈ 107 µM)	> 32 µg/mL	8.28	2 µg/mL (≈ 6.68 µM)	2 µg/mL (≈ 6.68 µM)	6.54	7.02	7.62	7.74	–
CC1=C[C@@H]2CN(C(=O)N2O[C@@H](F)C(=O)O)[C@@H]1C(=O)NC1COC1	7.26	16 µg/mL (≈ 48.6 µM)	> 32 µg/mL	7.92	> 32 µg/mL	4 µg/mL (≈ 12.1 µM)	6.59	7.27	6.18	6.36	–
CCOC(=O)[C@H](F)ON1C(=O)N2C[C@H]1C(C)=C[C@H]2C(N)=O (racemic)	–	–	–	–	–	–	–	–	–	–	bioavailability [11]: 71%
CC1=C[C@@H]2CN(C(=O)N2O[C@@H](F)C(=O)O)[C@@H]1C(=O)NCCS(N)(=O)=O	5.66	4 µg/mL (≈ 10.5 µM)	> 32 µg/mL	6.39	< 0.06 µg/mL	1 µg/mL (≈ 2.63 µM)	7.66	8.39	7.24	7.32	–
CCOC(=O)[C@H](F)ON1C(=O)N2C[C@H]1C=C(C)[C@H]2C(=O)NCCS(N)(=O)=O	–	–	–	–	–	–	–	–	–	–	bioavailability [11]: 4%; half-life [12]: 26 min; half-life at 10 µM [13]: 22 min; half-life at 10 µM [14]: 9.9 min; half-life at 10 µM [15]: 20 min; half-life at 10 µM [16]: 10 min
CC1=C[C@@H]2CN(C(=O)N2OCC(=O)O)[C@@H]1C(N)=O	6.82	32 µg/mL (≈ 125 µM)	> 32 µg/mL	7.29	4 µg/mL (≈ 15.7 µM)	2 µg/mL (≈ 7.84 µM)	5.39	5.92	6.37	5.82	–
CC1=C[C@@H]2CN(C(=O)N2O[C@@H](F)C(=O)O)[C@@H]1C(N)=O	7.20	8 µg/mL (≈ 29.3 µM)	> 32 µg/mL	7.82	1 µg/mL (≈ 3.66 µM)	2 µg/mL (≈ 7.32 µM)	6.74	7.15	7.72	7.89	–
NC(=O)[C@@H]1CC[C@@H]2CN1C(=O)N2OS(=O)(=O)O [AVIBACTAM]	–	32 µg/mL (≈ 121 µM)	> 32 µg/mL	–	0.5 µg/mL (≈ 1.89 µM)	1 µg/mL (≈ 3.77 µM)	–	–	–	–	–
COCC1=C(C(=O)O)N2C(=O)[C@@H](NC(=O)/C(=N\OC)c3csc(N)n3)[C@H]2SC1 [CEFPODOXIME]	–	> 64 µg/mL	32 µg/mL (≈ 74.9 µM)	–	–	–	–	–	–	–	MIC (Enterobacter cloacae [17]): > 64 µg/mL; MIC (Citrobacter freundii): > 64 µg/mL; MIC (Klebsiella pneumoniae [18]): > 64 µg/mL; Activity (Escherichia coli [19]): inactive; MIC (Klebsiella pneumoniae [20]): > 64 µg/mL; MIC (Klebsiella pneumoniae [21]): > 64 µg/mL; MIC (Klebsiella oxytoca): > 64 µg/mL; MIC (Enterobacter cloacae [22]): > 64 µg/mL; MIC (Klebsiella pneumoniae [23]): > 64 µg/mL
CC1=C[C@@H](C(N)=O)N2C[C@@H]1N(O[C@@H](F)C(=O)OC(C)C)C2=O	–	–	–	–	–	–	–	–	–	–	bioavailability [11]: 84%
